{"source": "ChEMBL document CHEMBL4818983", "about": "“Structure-activity relationship and hypoglycemic activity of tricyclic matrines with advantage of treating diabetic nephropathy” (Eur J Med Chem, 2020)", "key": {"[1]": {"test_system": "L6", "assay": "Induction of glycolysis in rat L6 cells assessed as reduction in cellular ATP production at 10 to 40 uM measured after 24 hrs", "format": "functional, cell-based", "settings": "dose 10-40 µM", "how_it_was_run": "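L6 myotubes treated with DMSO, compound or RGZ (20 μM) at the indicated concentrations for 24 h. Culture supernatants assayed for glucose consumption and lactate release; lysed cells assayed for ATP, normalized to protein. Mean ± SD of 3 independent experiments vs DMSO.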"}, "[2]": {"test_system": "Mus musculus", "assay": "Antidiabetic activity in KK-Ay mouse assessed as effect on cholesterol level at 50 mg/kg, […] by ELISA (reference value: 7.38 +/- 1.03 mM)", "format": "functional"}, "[3]": {"test_system": "HepG2", "assay": "Induction of glycolysis in human HepG2 cells assessed as reduction in cellular ATP production at 10 to 40 uM measured after 24 hrs", "format": "functional, cell-based", "settings": "dose 10-40 µM", "how_it_was_run": "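HepG2 cells treated 24 h at the indicated concentrations; RGZ as reference. Supernatants used for glucose consumption and lactate release; lysed cells used for ATP, normalized to protein content. Mean ± SD of 3 or 4 separate experiments; compared with DMSO.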"}, "[4]": {"assay": "Effect on high fat diet-fed KK-Ay mouse model of obesity and diabetes assessed as total body weight gain at 100 mg/kg, po (reference value: 43.5 +/- 5.24 g)", "format": "ADME, organism-based", "settings": "in vivo", "how_it_was_run": "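KK-Ay mice on lipogenic diet, with C57BL/6J mice as normal controls, dosed orally at 50 or 100 mg/kg (test) or 5 mg/kg (RGZ). Food intake (g/day), water intake (mL/day) and body weight recorded before and after treatment; body weight gain calculated. Mean±SD, 8-9 mice per group.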"}, "[5]": {"assay": "Effect on high fat diet-fed po dosed C57BL/6J mouse model of obesity and diabetes assessed as total body weight gain", "format": "organism-based", "settings": "in vivo"}, "[6]": {"test_system": "Mus musculus", "assay": "Antidiabetic activity in KK-Ay mouse assessed as effect on serum Creatinine level at 100 mg/kg, po for 24 hrs by ELISA (reference value: 124 +/- 35.1 uM)", "format": "functional"}}, "note": "Calls of active or inactive are those of the source. The calls are words filed in the database; no cut-off is given here."}
{"smiles": "CCCC[C@@H]1[C@H]2CCCN3CCC[C@@H](CN1S(=O)(=O)c1ccc(C(F)(F)F)cc1)[C@@H]23", "values": [{"measurement": "Activity", "setting": "[1]", "result": "Active"}, {"measurement": "Activity", "setting": "[2]", "result": 7.05, "unit": "mM"}, {"measurement": "Activity", "setting": "[3]", "result": "Dose-Dependent Effect"}, {"measurement": "Activity", "setting": "[4]", "result": 2.53, "unit": "g"}, {"measurement": "Activity", "setting": "[5]", "result": 3.42, "unit": "g"}, {"measurement": "Activity", "setting": "[6]", "result": 70.4, "unit": "µM"}]}
